Source: PubChem
TRPC4 block: blocks the mouse TRPC4 cation channel. B-score at 10 µM. HEK293 TRPC4beta/mu-opioid, DAMGO-evoked Fluo4 calcium flux; active compounds read low. AID 2247. 300,000 compounds, 0.39% hits. Q9QUQ5;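 active = B-score over 3 SD under the library average, no early fluorescence shift, positive overall ratio signal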
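Test system – stable TRPC4beta/mu-opioid receptor HEK293 cells · Probe or stimulus – DAMGO, a submaximal dose followed by a maximal one · Dosing – one concentration per compound · Signal – Fluo4 calcium fluorescence by kinetic imaging, 5 s 1 Hz baseline · Evaluation – per-well B score of integrated baseline-normalized Fluo4 ratio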
TRPC6 inhibitor: blocks the mouse TRPC6 cation channel; 310,000 compounds, 1.1% hits; B-score at 10 µM; AID 2553; HEK293-TRPC6, membrane potential dye, ACh-evoked depolarization; active compounds read low;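 active = B-score under library mean minus 3 SD, initial fluorescence not abnormally high, positive integrated signal ratio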;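 also: B-score derived from integrated fluorescence ratio over the kinetic read; more negative B-score means stronger inhibition of depolarization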
TRPC4 act: activators of mouse TRPC4 channel. B-score at 10 µM. 310,000 compounds, 0.49% hits. HEK293 TRPC4beta/mu-opioid, Fluo4 calcium fluorescence; active compounds read high. Q9QUQ5;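 active = B-score above 5 SD of library B-scores, and initial fluorescence ratio not above library mean plus 5 SD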;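 also: positive B-score marks a calcium rise read as TRPC4 activation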
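Assay system – TRPC4beta and mu-opioid receptor HEK293 stable cells · Measured by – Fluo4 fluorescence, kinetic · Schedule – dye loading 45 min room temperature, 110 s kinetic read · Read-out – B-scored integrated calcium fluorescence ratio · Controls – buffer and maximal DAMGO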
TRPC6 act: activators of mouse TRPC6 channel; Q61143; HEK293-TRPC6 membrane potential dye fluorescence; active compounds read high; B-score at 10 µM; 310,000 compounds, 0.13% hits; AID 2550;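 active = B-score of the integrated fluorescence ratio above library mean plus 3 SD, and starting fluorescence ratio within library mean plus 5 SD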;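 also: higher score means more depolarization so channel activation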
TRPC4 potent: TRPC4 (mouse) allosteric potentiation; Q9QUQ5; HEK293 TRPC4beta/mu-opioid, DAMGO EC20, Fluo-4 Ca2+ flux; active compounds read high; B-score at 10 µM; 310,000 compounds, 0.42% hits;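 active = B-score of calcium response area above 5 SD of library B-scores, with initial fluorescence ratio within 5 SD of library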;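 also: B-score of integrated fluorescence ratio over time as area under calcium response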
Active calls of the source: *; i = inactive; ! = not active in a repeat. Rows were chosen to be rich in hits. Some 2.3% of all compounds tested hit in one or more screens of this group.

SMILES	TRPC4 block	TRPC6 inhibitor	TRPC4 act	TRPC6 act	TRPC4 potent
COc1ccc(C)cc1NC(=O)C/C(C)=N/NC(=O)Cc1cccc2ccccc12	i	i	i	i	i
O=S(=O)(Cc1ccccc1)N1CCC(c2nc(-c3cccs3)no2)CC1	i	i	i	i	17*
Cc1ccc(-c2cc3nc(C)cc(NCc4ccco4)n3n2)cc1	i	i	i	i	i
C=C(C)CN(CC)c1nc(N)c2c(N)nc3c(c2c1C#N)CC(=O)N3C12CC3CC(CC(C3)C1)C2	i	i	i	i	i
O=C(O)c1ccc(NC2=C(Cl)C(=O)c3ccccc3C2=O)cc1	-5*	i	i	i	i
Oc1ccccc1Nc1nc(NCc2ccccc2)c2ccccc2n1	i	i	i	i	i
Cc1cc(OCCn2ccnc2)cc(C)c1Cl	i	i	129*	i	i
COc1ccc(C(=O)N2CCN(C(C)=O)CC2)cc1S(=O)(=O)N1CCOCC1	i	i	i	i	i
CCCc1c(C(=O)N/N=C(\C)CCc2ccccc2)nnn1-c1nonc1N	i	i	i	i	i
CCN(CCC(=O)Nc1cc(OC)cc(OC)c1)Cc1ccccc1	i	i	60*	i	i
CCOc1ccccc1N1CCN(Cc2ccco2)CC1	i	i	i	i	i
CCOC(=O)c1[nH]c2ccc(F)cc2c1NC(=O)CN1CCc2cc(OC)c(OC)cc2C1	i	i	i	i	i
CCN(CC)CCn1c(NS(=O)(=O)c2ccc(Cl)cc2)nc2ccccc21	i	i	65*	i	i
Cn1c(=O)c2c(ncn2CC(=O)N2CCN(C(=O)c3ccco3)CC2)n(C)c1=O	i	i	i	i	i
CCOc1cc(CNCCCN2CCOCC2)cc(Br)c1OCC(=O)Nc1cccc(C(F)(F)F)c1	-6*	i	i	i	i
COc1ccc(/C=C(\C#N)C(=O)N2CCOCC2)cc1Br	i	i	i	i	14*
CC(C)Cc1nc(N2CCN(C(=O)C(C)C)CC2)c(C#N)c2c1CCC2	i	i	i	i	25*
COc1ccc(S(=O)(=O)N2CCCCC2)cc1NC(=O)c1ccc([N+](=O)[O-])o1	i	i	i	i	i
O=[N+]([O-])c1ccc(C23CC4CC(CC(O)(C4)C2)C3)cc1	-6*	i	i	i	i
Cc1ccccc1-n1c(=O)c2c(n3cnnc13)-c1ccccc1CC21CCCCC1	i	i	i	i	16*
O=C(CCC1CCCCC1)Nc1nnc(C(F)(F)F)s1	i	i	i	i	i
CC(C)(C)c1ccccc1OCCCCCn1ccnc1	i	i	i	i	42*
CC1CC(C)CN(CCCOc2ccccc2[N+](=O)[O-])C1 (stereo not drawn)	i	i	48*	i	i
CC(C)Cc1ccc(C(C)C(=O)Nc2cccnc2)cc1 (stereo not drawn)	i	i	45*	i	i
COC(=O)C1CCN(Cc2ccc(C)cc2)CC1	i	i	i	i	i
SMILES	TRPC4 block	TRPC6 inhibitor	TRPC4 act	TRPC6 act	TRPC4 potent
CCOC(=O)c1sc(-c2ccc(F)cc2)cc1NC(=O)Nc1ccccc1OC	i	i	i	i	i
CCCCOc1ccc(CN(CCO)CCO)cc1[N+](=O)[O-]	i	i	i	i	i
Cc1nnc(Sc2cc(NCCCO)c([N+](=O)[O-])c3nonc23)s1	-6*	i	i	i	i
O=C(O)c1cc(-c2ccc(/C=c3\sc4nc5ccc(Br)cc5n4c3=O)o2)ccc1Cl	i	i	i	40.3*	i
COc1ccc(S(=O)(=O)N2CCCCCC2)cc1C(=O)N(C)Cc1ccco1	i	i	i	i	i
CC(=O)Nc1cccc(C(=O)N/N=C/c2ccc(F)cc2)c1	i	i	i	i	i
CC(C)(C)N=C1NN=C(c2ccc(Cl)cc2)CS1	i	i	i	i	i
COc1ccc2nc(C)cc(NCc3ccc(F)cc3)c2c1	-6*	i	i	i	i
CCc1ccccc1NC(=O)C1CCN(C(=O)c2ccc([N+](=O)[O-])cc2)CC1	i	i	i	i	i
OC(C#CCN1CCOCC1)c1cccs1 (stereo not drawn)	i	i	77*	i	i
O=C(NC(=S)Nc1ccccc1N1CCOCC1)c1ccc(-c2ccccc2F)o1	i	i	i	i	i
COc1ccc(C2CC(c3ccc(OC)cc3OC(C)=O)=NN2C(=O)c2ccccc2)cc1 (stereo not drawn)	i	i	i	i	11*
Cc1c(NC(=O)CSCc2c(F)cccc2Cl)c(=O)n(-c2ccccc2)n1C	i	i	i	i	i
Cc1cccc(C(=O)NNC(=O)c2ccco2)c1O	i	i	i	i	i
COc1cc(NC(=O)CCN2CCN(CCO)CC2)cc(OC)c1	i	i	45*	i	i
Cc1ccc(-n2cc(CN3CCC(O)(c4ccccn4)CC3)c(-c3ccc(F)cc3)n2)cc1	i	i	77*	i	i
O=C1CS/C(=N/N=C\c2ccn[nH]2)N1	i	i	i	i	i
CCOC(=O)[C@@H]1CCNC[C@@H]1c1ccccc1	i	i	190*	i	i
CN1CCN(c2ccc(NC(=O)c3ccc(-c4ccc(Cl)cc4)o3)cc2)CC1	i	i	i	i	i
Nc1ccc(-c2nc3c(ccc4ccccc43)[nH]2)cc1	i	-9.51*	i	i	i
COC(=O)C1CC(Cl)CN1c1ncc(C(F)(F)F)cc1Cl (stereo not drawn)	i	i	i	i	11*
Cc1c(NC(=O)COc2ccc3ccccc3c2)c(=O)n(-c2ccccc2)n1C	i	i	i	i	i
CC(=O)N1CCc2cc(S(=O)(=O)NCCC(=O)NC3CCCCCC3)ccc21	i	i	i	i	i
CCOc1ccccc1-n1c(SCC(=O)Nc2nccs2)nnc1-c1ccoc1C	-6*	i	i	i	i
CC(C)(C)c1cc(CCC(=O)NNC(=S)NC(=O)c2ccccc2)cc(C(C)(C)C)c1O	i	i	211*	i	i
Cc1ccc(CNC(=O)C2CCC(=O)N(CC3CCCCC3)C2)o1 (stereo not drawn)	i	i	i	i	i
